Laboratory results published in ChEMBL document CHEMBL1129609, “Synthesis and antiviral activity evaluation of some new aminoadamantane derivatives. 2” (1996).
In brackets after ≈: the same amount, converted by molar mass.

Columns and labels:
MDCK [1] = test: Antiviral activity of compound was tested against influenza A,H3N2 virus infected MDCK cell lines.; format: functional; details: Canis lupus familiaris
HeLa [2] = test: Antiviral activity of compound was tested against polio-1 virus infected HeLa cell lines.; format: functional; details: Homo sapiens
How it was run: (§1)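 Vero (African green monkey kidney), HeLa (human epithelial) or HEL (human embryonic lung) cell monolayers infected with the virus. Readout is the minimum inhibitory concentration that reduces virus-induced cytopathicity by 50%. Values are averages of at least two separate experiments.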

CCRF-CEM [3] = test: Antiviral activity of compound was tested against viability virus infected CEM cell lines.; format: functional; details: Homo sapiens
HEF [4] = test: Antiviral activity of compound was tested against TK-HSV-1 virus infected HEF cell lines.; format: functional; details: Homo sapiens
How it was run: (§2)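 Human embryonic fibroblasts, from embryonic lung or embryonic skin-muscle, infected with the virus. Endpoint is the minimum inhibitory concentration that reduces virus-induced cytopathicity by 50%. Values are averages of at least two separate experiments.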

[5] = Antiviral activity against influenza A,H2N2 virus infected MDCK cell lines.; format: functional
HeLa [6] = test: Antiviral activity of compound was tested against morphology virus infected HeLa cell lines.; format: functional; details: Homo sapiens
MDCK [7] = test: Antiviral activity tested against influenza A,H1N1 virus infected MDCK cell lines.; format: functional; details: Canis lupus familiaris
Vero [8] = test: Antiviral activity of compound were tested against semliki forest virus infected vero cell lines.; format: functional; details: Chlorocebus sabaeus; how it was run: as §1
CCRF-CEM [9] = test: Antiviral activity of compound were tested against HIV-2 virus infected CEM cell lines.; format: functional; details: Homo sapiens
MDCK [10] = test: Antiviral activity of compound was tested against morphology virus infected MDCK cell lines.; format: functional; details: Canis lupus familiaris
HeLa [11] = test: Antiviral activity of compound was tested against Coxsackie B4 virus infected HeLa cell lines.; format: functional; details: Homo sapiens; how it was run: as §1
Vero [12] = test: Antiviral activity of compound was tested against Coxsackie B4 virus infected vero cell lines.; format: functional; details: Chlorocebus sabaeus; how it was run: as §1
HEL [13] = test: Antiviral activity of compound was tested against HCMV virus infected HEL cell lines.; format: functional; details: Homo sapiens; how it was run: as §1
MDCK [14] = test: Antiviral activity of compound was tested against influenza […] virus infected MDCK cell lines; format: functional; details: Canis lupus familiaris
CCRF-CEM [15] = test: Antiviral activity of compound was tested against HIV-1 virus infected CEM cell lines.; format: functional; details: Homo sapiens
Vero [16] = test: Antiviral activity of compound was tested against morphology virus infected Vero cell lines.; format: functional; details: Chlorocebus sabaeus
[17] = tested on: Vesicular stomatitis virus; test: Antiviral activity against vesicular stomatitis virus infected HeLa cell lines.; format: functional; how it was run: as §1
HEL [18] = test: Antiviral activity of compound was tested against proliferation virus infected HEL cell lines.; format: functional; details: Homo sapiens
HEF [19] = test: Antiviral activity of compound was tested against morphology virus infected HEF cell lines.; format: functional; details: Homo sapiens
Vero [20] = test: Antiviral activity of compound was tested against sindbis virus infected vero cell lines.; format: functional; details: Chlorocebus sabaeus; how it was run: as §1
Vero [21] = test: Antiviral activity of compound was tested against reo1 virus infected vero cell lines.; format: functional; details: Chlorocebus sabaeus; how it was run: as §1
HEL [22] = test: Antiviral activity of compound was tested against TK-VZV virus infected HEL cell lines.; format: functional; details: Homo sapiens; how it was run: as §1
HEF [23] = test: Antiviral activity of compound was tested against HSV-2 virus infected HEF cell lines.; format: functional; details: Homo sapiens; how it was run: as §2
Human alphaherpesvirus 1 [24] = test: Antiviral activity against HSV-1 virus infected HEF cell lines.; format: functional; how it was run: as §2
HEF [25] = test: Antiviral activity of compound was tested against vaccinia virus infected HEF cell lines.; format: functional; details: Homo sapiens; how it was run: as §2
[26] = tested on: Vesicular stomatitis virus; test: Antiviral activity against vesicular stomatitis virus infected HEF cell lines.; format: functional; how it was run: as §2
Vero [27] = test: Antiviral activity of compound was tested against parainfluenza 3,[…] virus infected Vero cell lines.; format: functional; details: Chlorocebus sabaeus; how it was run: as §1
HEL [28] = test: Antiviral activity of compound was tested against TK+VZV virus infected HEL cell lines.; format: functional; details: Homo sapiens; how it was run: as §1
Human alphaherpesvirus 2 = test: Antiviral activity against HSV-2 virus infected HEF cell lines.; format: functional; how it was run: as §2
Human betaherpesvirus 5 = test: Antiviral activity against HCMV virus infected HEL cell lines.; format: functional; how it was run: as §1
HEF [29] = test: Effects on cell morphology of HEF cell lines.; format: functional; details: Homo sapiens
How it was run: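 Human embryonic skin-muscle fibroblasts were examined under the microscope for changes in normal cell morphology. The value is the minimum concentration causing a microscopically detectable alteration, averaged from at least two separate experiments.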

HeLa [30] = test: Effects on cell morphology of HeLa cell lines.; format: functional; details: Homo sapiens
How it was run: (§3)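 HeLa (human epithelial) or Vero (African green monkey kidney) cells were examined under the microscope for changes in normal morphology. The value is the minimum concentration causing a detectable alteration, averaged from at least two separate experiments.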

Human respirovirus 3 = test: Antiviral activity against parainfluenza 3 virus infected Vero cell lines.; format: functional; how it was run: as §1
Human alphaherpesvirus 1 [31] = test: Antiviral activity against TK-HSV-1 virus infected HEF cell lines.; format: functional; how it was run: as §2
MDCK [32] = test: Antiviral activity of compound was tested against morphology virus infec+ted MDCK cell lines.; format: functional; details: Canis lupus familiaris
Coxsackievirus B4 [33] = test: Antiviral activity against Coxsackie B4 virus infected HeLa cell lines.; format: functional; details: Enterovirus B; how it was run: as §1
Enterovirus C = test: Antiviral activity against polio 1 virus infected HeLa cell lines.; format: functional; how it was run: as §1
Coxsackievirus B4 [34] = test: Antiviral activity against Coxsackie B4 virus infected vero cell lines.; format: functional; details: Enterovirus B; how it was run: as §1
[35] = tested on: Human immunodeficiency virus 1; test: Antiviral activity against HIV-1 virus infected CEM cell lines.; format: functional, CCRF-CEM
[36] = Antiviral activity against influenza A,H3N2 virus infected MDCK cell lines.; format: functional
Vero [37] = test: Effects on cell morphology of Vero cell lines.; format: functional; details: Chlorocebus sabaeus; how it was run: as §3
Influenza B virus = test: Antiviral activity against influenza B virus infected MDCK cell lines.; format: functional
Vaccinia virus = test: Antiviral activity against vaccinia virus infected HEF cell lines.; format: functional; details: Orthopoxvirus vaccinia; how it was run: as §2
HEL [38] = test: Inhibition of HEL cell proliferation.; format: functional; details: Homo sapiens
How it was run: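 Human embryonic lung fibroblasts were used for the proliferation assay. The value is the concentration that reduces cell proliferation by 50%, averaged from at least two separate experiments.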

Sindbis virus = test: Antiviral activity against sindbis virus infected Vero cell lines.; format: functional; how it was run: as §1
CCRF-CEM [39] = test: Cytotoxicity against CEM cell lines.; format: functional; details: Homo sapiens
[40] = tested on: Human immunodeficiency virus 2; test: Antiviral activity against HIV-2 virus infected CEM cell lines.; format: functional, CCRF-CEM
Human alphaherpesvirus 3 [41] = test: Antiviral activity against TK-VZV virus infected HEL cell lines.; format: functional; how it was run: as §1
Human alphaherpesvirus 3 [42] = test: Antiviral activity against TK+VZV virus infected HEL cell lines.; format: functional; how it was run: as §1
Semliki Forest virus = test: Antiviral activity against Semliki forest virus infected Vero cell lines.; format: functional; how it was run: as §1
[43] = tested on: Mammalian orthoreovirus 1; test: Antiviral activity against Reo 1 virus infected vero cell lines.; format: functional; how it was run: as §1

Compound `CCN1CCOCC12C1CC3CC(C1)CC2C3` (centres undefined) has an MIC50 (MDCK [1]) greater than 57 µg/mL, an MIC50 (HeLa [2]) greater than 400 µg/mL and an MIC50 (CCRF-CEM [3]) greater than 200 µg/mL. The MIC50 (HEF [4]) was greater than 400 µg/mL, the MIC50 [5] was 10.5 µg/mL (≈ 44.6 µM) and the MIC50 (HeLa [6]) was greater than 400 µg/mL. It also gave an MIC50 (MDCK [7]) greater than 10 µg/mL, an MIC50 (Vero [8]) greater than 400 µg/mL and an MIC50 (CCRF-CEM [9]) greater than 200 µg/mL. For the same compound, the MIC50 (MDCK [10]) was greater than 250 µg/mL, the MIC50 (HeLa [11]) was greater than 400 µg/mL and the MIC50 (Vero [12]) was greater than 400 µg/mL. For the same compound, the MIC50 (HEL [13]) was greater than 50 µg/mL, the MIC50 (MDCK [14]) was greater than 80 µg/mL and the MIC50 (CCRF-CEM [15]) was 158 µg/mL (≈ 671 µM). It also gave an MIC50 (Vero [16]) greater than 400 µg/mL, an MIC50 [17] greater than 400 µg/mL and an MIC50 (HEL [18]) greater than 50 µg/mL. The MIC50 (HEF [19]) was greater than 400 µg/mL, the MIC50 (Vero [20]) was greater than 400 µg/mL and the MIC50 (Vero [21]) was greater than 400 µg/mL. For the same compound, the MIC50 (HEL [22]) was greater than 50 µg/mL, the MIC50 (HEF [23]) was greater than 400 µg/mL and the MIC50 (Human alphaherpesvirus 1 [24]) was greater than 400 µg/mL. The MIC50 (HEF [25]) was greater than 400 µg/mL, the MIC50 [26] was greater than 400 µg/mL and the MIC50 (Vero [27]) was greater than 400 µg/mL. For the same compound, the MIC50 (HEL [28]) was greater than 50 µg/mL.

Compound `C1CCC2(C1)CCCN2CC12CC3CC(CC(C3)C1)C2` has an MIC50 (Human alphaherpesvirus 2) greater than 40 µg/mL, an MIC50 (Human betaherpesvirus 5) greater than 50 µg/mL and an MIC50 [5] greater than 60 µg/mL. For the same compound, the MIC50 (HEF [29]) was 100 µg/mL (≈ 366 µM), the MIC50 (MDCK [7]) was greater than 150 µg/mL and the MIC50 (HeLa [30]) was 200 µg/mL (≈ 731 µM). It also gave an MIC50 (Human respirovirus 3) greater than 100 µg/mL, an MIC50 (Human alphaherpesvirus 1 [31]) greater than 40 µg/mL and an MIC50 (MDCK [32]) greater than 250 µg/mL. It also gave an MIC50 (Coxsackievirus B4 [33]) greater than 100 µg/mL, an MIC50 (Enterovirus C) greater than 100 µg/mL and an MIC50 (Coxsackievirus B4 [34]) greater than 100 µg/mL. The MIC50 [17] was greater than 100 µg/mL, the MIC50 [35] was greater than 40 µg/mL and the MIC50 [36] was greater than 47 µg/mL. It also gave an MIC50 (Vero [37]) greater than 400 µg/mL, an MIC50 (Influenza B virus) greater than 100 µg/mL and an MIC50 (Vaccinia virus) greater than 40 µg/mL. For the same compound, the MIC50 (HEL [38]) was greater than 50 µg/mL, the MIC50 (Sindbis virus) was greater than 100 µg/mL and the MIC50 (Human alphaherpesvirus 1 [24]) was greater than 40 µg/mL. It also gave an MIC50 [26] greater than 100 µg/mL, an MIC50 (CCRF-CEM [39]) of 59 µg/mL (≈ 216 µM) and an MIC50 [40] greater than 40 µg/mL. For the same compound, the MIC50 (Human alphaherpesvirus 3 [41]) was 20 µg/mL (≈ 73.1 µM), the MIC50 (Human alphaherpesvirus 3 [42]) was 32 µg/mL (≈ 117 µM) and the MIC50 (Semliki Forest virus) was greater than 100 µg/mL. For the same compound, the MIC50 [43] was greater than 100 µg/mL.

For `CCN1CCCC1C12CC3CC(CC(C3)C1)C2` (centres undefined), the MIC50 (Human alphaherpesvirus 2) was greater than 100 µg/mL, the MIC50 (Human betaherpesvirus 5) was greater than 50 µg/mL and the MIC50 [5] was greater than 14 µg/mL. The MIC50 (HEF [29]) was 200 µg/mL (≈ 857 µM), the MIC50 (MDCK [7]) was greater than 34 µg/mL and the MIC50 (HeLa [30]) was greater than 400 µg/mL. For the same compound, the MIC50 (Human respirovirus 3) was greater than 400 µg/mL, the MIC50 (Human alphaherpesvirus 1 [31]) was greater than 100 µg/mL and the MIC50 (MDCK [32]) was 250 µg/mL (≈ 1070 µM). For the same compound, the MIC50 (Coxsackievirus B4 [33]) was greater than 400 µg/mL, the MIC50 (Enterovirus C) was greater than 400 µg/mL and the MIC50 (Coxsackievirus B4 [34]) was greater than 400 µg/mL. It also gave an MIC50 [17] greater than 400 µg/mL, an MIC50 [35] greater than 40 µg/mL and an MIC50 [36] of 58 µg/mL (≈ 249 µM). It also gave an MIC50 (Vero [37]) greater than 400 µg/mL, an MIC50 (Influenza B virus) of 60 µg/mL (≈ 257 µM) and an MIC50 (Vaccinia virus) greater than 100 µg/mL. For the same compound, the MIC50 (HEL [38]) was greater than 50 µg/mL, the MIC50 (Sindbis virus) was greater than 400 µg/mL and the MIC50 (Human alphaherpesvirus 1 [24]) was greater than 100 µg/mL. For the same compound, the MIC50 [26] was greater than 100 µg/mL, the MIC50 (CCRF-CEM [39]) was 115 µg/mL (≈ 493 µM) and the MIC50 [40] was greater than 40 µg/mL. The MIC50 (Human alphaherpesvirus 3 [41]) was greater than 50 µg/mL, the MIC50 (Human alphaherpesvirus 3 [42]) was greater than 50 µg/mL and the MIC50 (Semliki Forest virus) was greater than 400 µg/mL. For the same compound, the MIC50 [43] was greater than 400 µg/mL.
